pIC50: −log10 of the molar value. Active and inactive are the calls of the source. The rule behind the calls is not given here.
What was measured:
MCF7 = assay: Cytotoxicity against human MCF7 cells; assay type: functional, cell-based
Method in brief: (§1)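 SRB assay. 5000 cells/well were seeded in medium with 10% serum and left 18-20 h at 5% CO2 to adhere. Final compound 0 to 100 μM for 48 h at 37 °C; DMSO vehicle, doxorubicin positive control. Cells fixed in 10% TCA 1 h at 4 °C, stained 30 min with 0.057% SRB, washed with 1% acetic acid. Dye solubilised in 10 mM Tris base, A510 read, IC50 derived.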

A549 = assay: Cytotoxicity against human A549 cells; assay type: functional, cell-based; method in brief: as §1
DU-145 [1] = assay: Cytotoxicity against human DU145 cells; assay type: functional, cell-based; method in brief: as §1
HeLa = assay: Cytotoxicity against human HeLa cells; assay type: functional, cell-based; method in brief: as §1
DU-145 [2] = assay: Cell cycle arrest in human DU145 cells assessed as accumulation at S phase at 10 uM after 48 hrs by propidium iodide staining-based flow cytometric analysis (reference value: 5.77%); assay type: functional
DU-145 [3] = assay: Cell cycle arrest in human DU145 cells assessed as accumulation at G0/G1 phase at 25 uM after 48 hrs by propidium iodide staining-based flow cytometric analysis (reference value: 70.54%); assay type: functional
DU-145 [4] = assay: Cell cycle arrest in human DU145 cells assessed as accumulation at S phase at 20 uM after 48 hrs by propidium iodide staining-based flow cytometric analysis (reference value: 5.77%); assay type: functional
DU-145 [5] = assay: Cytotoxicity against human DU145 cells assessed as inhibition of colony formation on soft agar media after 9 days by crystal violet staining-based microscopic analysis; assay type: functional, cell-based
Method in brief: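 Soft agar assay. Base layer was 0.5% agar in growth medium with 10% serum. On top, 2.5×10^4 DU145 cells were set in 0.35% agar containing compound (0–25 μM). Medium plus compound replenished every 3 days for 9 days. Stained with 0.005% crystal violet, then colonies photographed and counted under a microscope.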

DU-145 [6] = assay: Cell cycle arrest in human DU145 cells assessed as accumulation at G0/G1 phase at 15 uM after 48 hrs by propidium iodide staining-based flow cytometric analysis (reference value: 70.54%); assay type: functional
DU-145 [7] = assay: Cell cycle arrest in human DU145 cells assessed as accumulation at G2/M phase at 5 uM after 48 hrs by propidium iodide staining-based flow cytometric analysis (reference value: 23.09%); assay type: functional
DU-145 [8] = assay: Cell cycle arrest in human DU145 cells assessed as accumulation at G2/M phase at 10 uM after 48 hrs by propidium iodide staining-based flow cytometric analysis (reference value: 23.09%); assay type: functional
DU-145 [9] = assay: Cell cycle arrest in human DU145 cells assessed as accumulation at S phase at 5 uM after 48 hrs by propidium iodide staining-based flow cytometric analysis (reference value: 5.77%); assay type: functional
DU-145 [10] = assay: Cell cycle arrest in human DU145 cells assessed as accumulation at G2/M phase at 25 uM after 48 hrs by propidium iodide staining-based flow cytometric analysis (reference value: 23.09%); assay type: functional
DU-145 [11] = assay: Cytotoxicity against human DU145 cells assessed as change in cell morphology at 5 to 25 uM after 48 hrs by microscopic analysis; assay type: functional, cell-based
Method in brief: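 DU145 cells seeded in 24-well plates and left 18-20 h, then exposed to increasing concentrations for 48 h with a DMSO comparison. Morphology examined and imaged by light microscopy.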

DU-145 [12] = assay: Cell cycle arrest in human DU145 cells assessed as accumulation at G0/G1 phase at 5 uM after 48 hrs by propidium iodide staining-based flow cytometric analysis (reference value: 70.54%); assay type: functional
DU-145 [13] = assay: Cell cycle arrest in human DU145 cells assessed as accumulation at G2/M phase at 20 uM after 48 hrs by propidium iodide staining-based flow cytometric analysis (reference value: 23.09%); assay type: functional
DU-145 [14] = assay: Cell cycle arrest in human DU145 cells assessed as accumulation at S phase at 15 uM after 48 hrs by propidium iodide staining-based flow cytometric analysis (reference value: 5.77%); assay type: functional
DU-145 [15] = assay: Induction of senescence in human DU145 cells at 5 to 25 uM after 48 hrs by SA-beta-gal staining-based microscopic analysis; assay type: functional, cell-based
Method in brief: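 DU145 in 24-well plates treated for 48 h. Cells washed with PBS and fixed 5 min at room temperature in 2% formaldehyde/0.2% glutaraldehyde. Stained overnight at 37 °C in 40 mM citric acid/Na phosphate (pH 6.0), 5 mM each ferro- and ferricyanide, 150 mM NaCl, 2 mM MgCl2, 1 mg/ml X-gal. Positive cells observed and photographed by microscopy.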

DU-145 [16] = assay: Induction of apoptosis in human DU145 cells assessed as change in mitochondrial membrane potential at 8.5 to 20 uM after 24 hrs by JC-1 dye-based assay; assay type: functional, cell-based
Method in brief: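 DU145 seeded in 24-well plates and left 18 h at 37 °C, 5% CO2, then treated for 24 h, DMSO control. Stained with JC-1 working solution (stock mixed 1:1 with growth medium) for 20 min at 37 °C. Washed twice with medium, then red (aggregate) versus green (monomer) fluorescence viewed by microscopy.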

DU-145 [17] = assay: Cell cycle arrest in human DU145 cells assessed as accumulation at G2/M phase at 15 uM after 48 hrs by propidium iodide staining-based flow cytometric analysis (reference value: 23.09%); assay type: functional
DU-145 [18] = assay: Induction of apoptosis in human DU145 cells assessed as caspase-3 activation using Ac-DEVD-AMC as substrate after 48 hrs by fluorometric analysis; assay type: functional, cell-based
Method in brief: (§2)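 DU145 exposed to several concentrations for 48 h; DMSO negative, doxorubicin positive control. Cells lysed in 50 mM HEPES, 5 mM CHAPS, 5 mM DTT, pH 7.5. Lysate incubated with substrate in 20 mM HEPES pH 7.5, 0.1% CHAPS, 2 mM EDTA, 5 mM DTT for 2 h at 37 °C. AMC read at ex/em 380/460 nm (caspase-3), AFC at 400/505 nm (caspase-9). Values normalised to Bradford protein and expressed relative to DMSO; triplicates, means.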

DU-145 [19] = assay: Cell cycle arrest in human DU145 cells assessed as accumulation at G0/G1 phase at 10 uM after 48 hrs by propidium iodide staining-based flow cytometric analysis (reference value: 70.54%); assay type: functional
DU-145 [20] = assay: Cell cycle arrest in human DU145 cells assessed as accumulation at G0/G1 phase at 20 uM after 48 hrs by propidium iodide staining-based flow cytometric analysis (reference value: 70.54%); assay type: functional
DU-145 [21] = assay: Induction of apoptosis in human DU145 cells assessed as caspase-9 activation using Ac-LEHD-AFC as substrate after 48 hrs by fluorometric analysis; assay type: functional, cell-based; method in brief: as §2
DU-145 [22] = assay: Cell cycle arrest in human DU145 cells assessed as accumulation at S phase at 25 uM after 48 hrs by propidium iodide staining-based flow cytometric analysis (reference value: 5.77%); assay type: functional

Structure (SMILES): COc1ccc([C@H]2NC(=O)O[C@H]2CO)cc1
- pIC50 (MCF7): 4.08
- pIC50 (A549): 4.59
- pIC50 (DU-145 [1]): 4.33
- pIC50 (HeLa): 4.58

Structure (SMILES): CC[C@H]1OC(=O)N(c2ccc(N3CCOCC3)c(F)c2)[C@@H]1c1ccc(OC)cc1
- Activity (DU-145 [2]): 3.85%
- Activity (DU-145 [3]): 91.11%
- Activity (DU-145 [4]): 1.93%
- inhibition (DU-145 [5]): Dose-dependent effect
- Activity (DU-145 [6]): 79.14%
- Activity (DU-145 [7]): 19.45%
- Activity (DU-145 [8]): 20.49%
- Activity (DU-145 [9]): 4.61%
- Activity (DU-145 [10]): 6.54%
- pIC50 (MCF7): < 4.00
- Activity (DU-145 [11]): Active
- Activity (DU-145 [12]): 75.65%
- Activity (DU-145 [13]): 16.19%
- Activity (DU-145 [14]): 3.56%
- Activity (DU-145 [15]): Active
- Activity (DU-145 [16]): Active
- pIC50 (A549): 4.87
- Activity (DU-145 [17]): 16.7%
- Activity (DU-145 [18]): Dose-dependent effect
- Activity (DU-145 [19]): 75.29%
- pIC50 (DU-145 [1]): 5.02
- Activity (DU-145 [20]): 80.5%
- pIC50 (HeLa): 4.63
- Activity (DU-145 [21]): Dose-dependent effect
- Activity (DU-145 [22]): 0.79%

Structure (SMILES): COc1ccc([C@@H]2[C@H](CO)OC(=O)N2c2ccc(N3CCOCC3)c(F)c2)cc1
- pIC50 (MCF7): 4.44
- pIC50 (A549): 4.36
- pIC50 (DU-145 [1]): 4.41
- pIC50 (HeLa): 4.45

Structure (SMILES): COc1ccc([C@@H]2[C@@H](CNC(C)=O)OC(=O)N2c2ccc(N3CCOCC3)c(F)c2)cc1
- pIC50 (MCF7): < 4.00
- pIC50 (A549): 4.26
- pIC50 (DU-145 [1]): 4.57
- pIC50 (HeLa): 4.29

Structure (SMILES): C=CC(=O)OCCC(=O)OC[C@H]1OC(=O)N(c2ccc(N3CCOCC3)c(F)c2)[C@@H]1c1ccc(OC)cc1
- pIC50 (MCF7): 4.42
- pIC50 (A549): 4.85
- pIC50 (DU-145 [1]): 5.06
- pIC50 (HeLa): 4.37

Structure (SMILES): COc1ccc([C@@H]2[C@@H](COC(=O)c3ccccc3)OC(=O)N2c2ccc(N3CCOCC3)c(F)c2)cc1
- pIC50 (MCF7): 4.13
- pIC50 (A549): 4.62
- pIC50 (DU-145 [1]): 4.68
- pIC50 (HeLa): 4.24

Structure (SMILES): COc1cccc2c1C(=O)c1c(O)c3c(c(O)c1C2=O)C[C@@](O)(C(=O)CO)C[C@@H]3O[C@H]1C[C@H](N)[C@H](O)[C@H](C)O1 [DOXORUBICIN]
- pIC50 (A549): 5.08
- pIC50 (DU-145 [1]): 5.17
- pIC50 (HeLa): 4.96

Structure (SMILES): COc1ccc([C@@H]2[C@H](COC(=O)c3ccccc3)OC(=O)N2c2ccc(N3CCOCC3)c(F)c2)cc1
- pIC50 (MCF7): 4.16
- pIC50 (A549): 4.61
- pIC50 (DU-145 [1]): 4.51
- pIC50 (HeLa): 4.72

Structure (SMILES): COc1ccc([C@@H]2[C@@H](CO)OC(=O)N2c2ccc(N3CCOCC3)c(F)c2)cc1
- pIC50 (MCF7): < 4.00
- pIC50 (A549): 4.61
- pIC50 (DU-145 [1]): 4.60
- pIC50 (HeLa): 4.06

Structure (SMILES): COc1ccc([C@H]2NC(=O)O[C@@H]2CO)cc1
- pIC50 (MCF7): < 4.00
- pIC50 (A549): 4.51
- pIC50 (DU-145 [1]): 4.39
- pIC50 (HeLa): 4.25

Structure (SMILES): COc1ccc([C@@H]2[C@@H](CN)OC(=O)N2c2ccc(N3CCOCC3)c(F)c2)cc1
- pIC50 (MCF7): < 4.00
- pIC50 (A549): 4.67
- pIC50 (DU-145 [1]): 4.48
- pIC50 (HeLa): < 4.00

Structure (SMILES): C=C[C@H]1OC(=O)N(c2ccc(N3CCOCC3)c(F)c2)[C@@H]1c1ccc(OC)cc1
- pIC50 (MCF7): 4.16
- pIC50 (A549): 4.61
- pIC50 (DU-145 [1]): 4.32
- pIC50 (HeLa): 4.31

Structure (SMILES): COc1ccc([C@@H]2[C@@H](CCO)OC(=O)N2c2ccc(N3CCOCC3)c(F)c2)cc1
- pIC50 (MCF7): < 4.00
- pIC50 (A549): 4.52
- pIC50 (DU-145 [1]): 4.16
- pIC50 (HeLa): 4.36

Structure (SMILES): C=CC(=O)OCCC(=O)OC[C@@H]1OC(=O)N(c2ccc(N3CCOCC3)c(F)c2)[C@@H]1c1ccc(OC)cc1
- pIC50 (MCF7): 4.21
- pIC50 (A549): 4.37
- pIC50 (DU-145 [1]): 4.50
- pIC50 (HeLa): 4.54

Structure (SMILES): C=C[C@H]1OC(=O)N[C@@H]1c1ccc(OC)cc1
- pIC50 (MCF7): < 4.00
- pIC50 (A549): 4.67
- pIC50 (DU-145 [1]): 4.48
- pIC50 (HeLa): 4.40
